Reference: the EternaBench riboswitch data

Test system: MS2 coat protein
Assay: apparent Kd, MS2 coat protein; higher = weaker binding; RNA-MaP array; FMN 200 µM where present
Summary of the method: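 The apparent Kd comes from binding curves fitted cluster by cluster, filtered, and summarised as a median. Those curves followed SNAP-549-labelled MS2 coat protein from 0.7 or 1.5 nM, doubling to 3 µM, on Illumina sequencing-chip clusters where stalled E. coli RNA polymerase had transcribed the designs, without and then with constant ligand. The buffer was 100 mM Tris-HCl pH 7.5, 80 mM KCl, 4 mM MgCl2, BSA, DTT, yeast tRNA and Tween-20, and green signal was normalised to red-channel RNA signal and control-cluster median Fmax.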

[1] = designed as: OFF switch for flavin mononucleotide, no ligand
[2] = ligand present: flavin mononucleotide, designed as: OFF switch for flavin mononucleotide
[3] = designed as: ON switch for flavin mononucleotide, no ligand
[4] = ligand present: flavin mononucleotide, designed as: ON switch for flavin mononucleotide

Sequence | apparent Kd [1] [nM] | apparent Kd [2] [nM] | apparent Kd [3] [nM] | apparent Kd [4] [nM]
ACAAAUGGAGGAUAUACAUGAGGAUCACCCAUGUUUAUCCUACAUGUGUGAUAAUAAUGUAGAAGGCCAUAUGA | 15.9 | 12.5 | – | –
ACAAGAUCAGGAUAUACAUGAGGAUCACCCAUGUAUAUAAAAAAAGGGCUUUCUACAUGUAGAAGGGAUCUUGU | 29.9 | 37 | – | –
ACAAUAAACUAGAAGGUGGUGAUACAUGAGGAUCACCCAUGUAUAGUACUGAGGAUAUGGAUGAUUGAAGUGAAUAUCGUAGCA | – | – | 111 | 86
ACACAGCGAGGAUAUACAUGAGGAUCACCCAUGUGGUGGCGGUUACGGUAGGACUAGUGUAGAAGGUGCCGUGG | 480 | 414 | – | –
ACACAUGAGGAUCACCCAUGUACGCGCUGACAGGAGGUCUCACAGGAUAUAUGUGGUGAUGCUACAUAGAAGGGUGAUACCGCG | – | – | 233 | 49.5
ACACGGUAUGUAGGAUAUGCAUAGCAUUGCUAUGCAGAAGGACAUGAGGAUCACCCAUGUAUGUAUUCCAUACUAAUCCCGUGC | 6.03 | 6 | – | –
ACACUGCGAGGAUAUACAUGAGGAUCACCCAUGUGUCGGCAGGUACGGUAGCACUAGUGUAGAAGGCGCAUUGG | 24.6 | 42 | – | –
ACAGAUGCUGACAUGAGGAUCACCCAUGUUAGAUUGUUAUGUCAGGAUAUUAUCUGGCAACCAGAUGAGAAGGGACCAUCUGUU | – | – | 15.6 | 7.31
ACAGCGUGAGGAUAUACAUGAGGAUCACCCAUGUAUGGCAGGUUAUCCUGUCGUGAGUGUAGAAGGCACGCUGU | 17.4 | 58.9 | – | –
ACAUACAUUCGAGGAUAUCGGUGAUUAAUUUUACGAGAAGGCGAUAUAAGAUAUAAUAUUUUAGACAUGAGGAUCACCCAUGUA | – | – | 25.5 | 22.9
ACAUAGUGAGGAUAUGCUGCUCGUCACUUGCGUGAUGAGUAGCAGAAGGCACAUGAGGAUCACCCAUGUAAAGA | 42.3 | 63.7 | – | –
ACAUAGUUAGGAUAUGCUGCUCGUCACUUGCGUGAUGAGUAGCAGAAGGAACAUGAGGAUCACCCAUGUAAAAA | 28.3 | 25.5 | – | –
ACAUGACAAUCAGGAUAUCGACAUGAGGAUCACCCAUGUACGGGUGUCAAUCGAGAAGGGAUUGUAGCGCCAACUGAGACGUUU | 78 | 110 | – | –
ACAUGACAUGAGGAUCACCCAUGUGAGGAUAUGCGAAAAAAAAAAAAAAAAAAAAUUGGCAGAAGGCACAAAAU | 167 | 180 | – | –
ACAUGAGGAUCACCCAUGUAGAAUGAAGAAGGUACUAUAUAGAUAUACACCCUAUGUCUAUAUAGUAAGGAUAUUCUAAUAAUU | – | – | 6.45 | 6.35
ACAUGAGGAUCACCCAUGUAGAAUGAAGAAGGUAGAUAAUUGUGUUUCACCCAUGUACAUAAAUCUAAGGAUAUUCUAAUAAUU | – | – | 12.3 | 7.35
ACAUGAGGAUCACCCAUGUAUUUGUAGGAUAUACACAAUUAUUUAUUACUCUAAUUAAUAUGUUUGUAGAAGGACACUGCAUGA | 11.5 | 11.9 | – | –
ACAUGAGGAUCACCCAUGUCACUUUUACAUGGGUAUAUAAGCGAGGAUAUGCAUAUACCCUGGGUGCAGAAGGCGCUUUUUUAA | 74.5 | 105 | – | –
ACAUGAGGAUCACCCAUGUGACAAGAAUGGCUGAUACAGAGACAGGAUAUAGGUGCAUAUCUAACCUAGAAGGGUCAUGACUGG | 35.2 | 31.9 | – | –
ACAUGAGGAUCACCCAUGUGAUGAUCUUCCAUGUCAUAUUUCAGAAGGCUCGCAUGUUUAAUGAGAGAGGAUAUGGAAUAUGCG | 701 | 386 | – | –
ACAUGAGGAUCACCCAUGUGGAGUGAAGAAGGUAGAUACUUAUGACUCUCCCAUGUACAUAGGACUGAGGAUAUUCUAAUAAUU | – | – | 30.8 | 24
ACAUGAGGAUCACCCAUGUUAUCAGGGACUUCAAUUAUUUCUAGAAGGCUGUUUACUUGUUAGUCAGAGGAUAUAGAAUUAAAU | 14.5 | 15.9 | – | –
ACAUGAGGAUCACCCAUGUUAUCAGGGACUUCAAUUAUUUGUAGAAGGCUGUUUUCUUGUAAGUCAGAGGAUAUACAAUUAAAU | 11.9 | 14.3 | – | –
ACAUGAGGAUCACCCAUGUUAUCCGGGACUUCAAUUGUUUCUAGAAGGCUGUUUACUUGUUAGUCAGAGGAUAUAGAAUCAAAU | 10.7 | 11.4 | – | –
ACAUGAGGAUCUCCCAUGUAAAAUUAGGAUAUAUAACUACACAUGAGGAUCACCCAUGUUUAACCGUAGAAGGGAUAAAUAAUU | – | – | 986 | 1020
ACAUGAGGAUCUCCCAUGUAAAAUUAGGAUAUAUGACUGCACAUGAGGAUCACCCAUGUUCUACCGUAGAAGGGAUAAAUAAUU | – | – | 516 | 427
ACAUGCGGAUGAGGAUAUUCAUUCAUGAGGAUAGAAGAAGGCAUACAUGAGGAUCACCCAUGUAUACGCAUGAGGAUCCCUUAU | 24.8 | 32.7 | – | –
ACAUGGUAGUAGAAGGGUAUUACUUUAGAUACAACCAUUUGUAUUGUUUAUACAGGAUAUGCUUACAUGAGGAUCACCCAUGUU | 11.3 | 11.1 | – | –
